The values that follow come from ChEMBL document CHEMBL1154975, “Selective inducible microsomal prostaglandin E(2) synthase-1 (mPGES-1) inhibitors derived from an oxicam template” (Bioorg Med Chem Lett, 2010).

Test [1] deals with T1, Prostaglandin E synthase (Homo sapiens, UniProt O14684).
T1 sequence (O14684 whole entry): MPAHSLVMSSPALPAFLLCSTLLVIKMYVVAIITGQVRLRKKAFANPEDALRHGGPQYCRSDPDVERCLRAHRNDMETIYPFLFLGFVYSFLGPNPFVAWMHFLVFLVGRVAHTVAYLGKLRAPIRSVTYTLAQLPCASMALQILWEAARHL
Nature of the test: Inhibition of human mPGES1 in IL1-beta treated human FF cells assessed as blockade of PGH2 to PGE2 conversion after 50 mins by ELISA. Format: cell-based. Summed up:
(§1)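 Human fetal fibroblasts in DMEM/15% FBS at 37 °C, 5% CO2; after 20–24 h, stimulated 20–24 h with 1 ng/mL IL-1β, washed, compound 50 min in serum-free DMEM, then 10 µM arachidonic acid 10 min. PGE2 by ELISA. For PGF2α, SnCl2 added after compound for 10 min before arachidonic acid. IC50 from duplicate data.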
(In general: ELISA stands for enzyme-linked immunosorbent assay.)

Test [2] addresses T1, Prostaglandin E synthase. In words: Inhibition of human mPGES1 assessed as PGE2 level after 41 sec by ELISA. Summed up:
(§2)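 Enzyme in 100 mM potassium phosphate pH 6.2 with 2.5 mM glutathione, compound added in DMSO. Reaction started with PGH2 (final 2 µM), stopped with 2.5 mM FeCl2, diluted 120-fold into ELISA buffer. PGE2 by ELISA against a standard curve. % control set between reference-inhibited and enzyme-only controls; IC50 by 4-parameter log fit of duplicate data.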

The target of test [3] is T2, Prostaglandin G/H synthase 2 (Homo sapiens, UniProt P35354).
T2 sequence (P35354 whole entry): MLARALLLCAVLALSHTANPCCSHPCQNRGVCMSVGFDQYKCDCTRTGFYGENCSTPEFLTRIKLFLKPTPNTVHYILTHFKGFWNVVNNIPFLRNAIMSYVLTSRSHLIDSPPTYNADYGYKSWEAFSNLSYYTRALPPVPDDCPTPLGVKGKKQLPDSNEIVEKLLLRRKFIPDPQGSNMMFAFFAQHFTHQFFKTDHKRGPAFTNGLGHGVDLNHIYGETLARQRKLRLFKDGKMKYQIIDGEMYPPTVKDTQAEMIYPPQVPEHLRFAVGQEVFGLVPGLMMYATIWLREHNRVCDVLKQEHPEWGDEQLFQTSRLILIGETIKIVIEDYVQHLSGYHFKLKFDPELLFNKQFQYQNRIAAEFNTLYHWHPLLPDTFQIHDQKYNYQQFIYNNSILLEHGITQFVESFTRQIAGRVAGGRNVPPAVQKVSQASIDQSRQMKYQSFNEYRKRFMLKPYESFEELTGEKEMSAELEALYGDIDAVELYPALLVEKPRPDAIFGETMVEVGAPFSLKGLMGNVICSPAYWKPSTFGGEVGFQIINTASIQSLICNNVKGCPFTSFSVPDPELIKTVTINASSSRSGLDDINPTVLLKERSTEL
In words: Inhibition of human COX2 in IL1-beta treated human FF cells assessed as blockade of SnCl2-mediated PGH2 to PGF2alpha conversion after 50 mins by ELISA. Format: cell-based. Summed up:
as §1

Test [4] is described as follows: Inhibition of rat mPGES1.
Test [5] has as its target T1, Prostaglandin E synthase. In words: Inhibition of mPGES1. Summed up:
as §2

Test [6] has as its target T3, Prostaglandin G/H synthase 1 (Homo sapiens, UniProt P23219). Nature of the test: Inhibition of COX1.
Test [7] has as its target T2, Prostaglandin G/H synthase 2. In words: Inhibition of human recombinant COX2.
Test [8] addresses T3, Prostaglandin G/H synthase 1. Nature of the test: Inhibition of human recombinant COX1.
Test [9] addresses T4, Prostaglandin G/H synthase 2 (Homo sapiens) (UniProt P35354).
T4 sequence (whole entry): T2 sequence (P35354 whole entry)
Nature of the test: Inhibition of COX2.

SMILES strings stand for the structures.

T3 sequence (P23219 whole entry): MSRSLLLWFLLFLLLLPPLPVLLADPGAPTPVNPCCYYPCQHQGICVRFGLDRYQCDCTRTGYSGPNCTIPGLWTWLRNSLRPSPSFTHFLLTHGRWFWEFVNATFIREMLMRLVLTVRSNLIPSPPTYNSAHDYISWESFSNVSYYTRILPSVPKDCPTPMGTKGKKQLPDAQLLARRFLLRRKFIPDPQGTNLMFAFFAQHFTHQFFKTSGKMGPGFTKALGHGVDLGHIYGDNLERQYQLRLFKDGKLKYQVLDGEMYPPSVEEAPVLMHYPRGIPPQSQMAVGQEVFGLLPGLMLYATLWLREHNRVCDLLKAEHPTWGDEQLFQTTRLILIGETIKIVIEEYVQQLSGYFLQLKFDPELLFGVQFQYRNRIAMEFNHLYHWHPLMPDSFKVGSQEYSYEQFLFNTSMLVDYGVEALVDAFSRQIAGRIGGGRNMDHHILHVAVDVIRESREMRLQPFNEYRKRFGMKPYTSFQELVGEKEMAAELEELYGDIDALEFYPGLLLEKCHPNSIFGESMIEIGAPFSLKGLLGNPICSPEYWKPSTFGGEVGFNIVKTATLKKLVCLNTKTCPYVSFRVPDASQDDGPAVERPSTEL

`CN1C(C(=O)Nc2ccc(-c3ccc(Cl)c(Cl)c3)cc2)=C(O)c2ccccc2S1(=O)=O`: the IC50 on Prostaglandin E synthase [1] amounted to 2040 nM; on Prostaglandin E synthase [2], 280 nM.

On to `O=C(Nc1cccc(C(=O)c2ccc(Cl)cc2)c1)C1=C(O)c2ccccc2S(=O)(=O)N1`, for which the results for the IC50 (at Prostaglandin E synthase [1]; in test [3]; on Prostaglandin E synthase [2]) were 2160 nM, 95.3 µM and 3910 nM, respectively.

Take `COc1ccc2c(c1)S(=O)(=O)NC(C(=O)Nc1ccc(-c3ccc(Cl)c(Cl)c3)cc1)=C2O`: the 50% inhibitory concentration (IC50) at Prostaglandin E synthase [2] worked out at 3050 nM.

Take `O=C(Nc1ccc(-c2ccc(Cl)nc2)cc1)C1=C(O)c2ccccc2S(=O)(=O)N1`: at Prostaglandin E synthase [2], the IC50 is 12700 nM.

Regarding `O=C(Nc1ccc(-c2ccccc2)cc1)C1=C(O)c2ccccc2S(=O)(=O)N1`, the IC50 on Prostaglandin E synthase [1] was found to be 6730 nM; in test [3], 92.6 µM; on Prostaglandin E synthase [2] it was 3130 nM.

As to `O=C(Nc1ccc(Nc2ccc(Cl)cc2)cc1)C1=C(O)c2ccccc2S(=O)(=O)N1`, the figures for the IC50 (at Prostaglandin E synthase [1]; in [3]; at Prostaglandin E synthase [2]) were 4240 nM, more than 100 µM and 150 nM, respectively.

For the molecule `COc1ccc2c(c1)C(O)=C(C(=O)Nc1ccc(-c3ccc(Cl)c(Cl)c3)cc1)NS2(=O)=O`, the results for the IC50 (at Prostaglandin E synthase [1]; in test [3]; at Prostaglandin E synthase [2]) were 1290 nM, more than 100 µM and 690 nM, respectively.

Regarding `Cc1ccc(-c2ccc(NC(=O)C3=C(O)c4ccccc4S(=O)(=O)N3)cc2)cc1C`, the IC50 at Prostaglandin E synthase [1] was less than 750 nM; in test [3] it was more than 57.7 µM; at Prostaglandin E synthase [2], less than 26 nM.

As for `O=C(Nc1ccc(-c2ccc(Cl)cc2Cl)cc1)C1=C(O)c2ccccc2S(=O)(=O)N1`, the IC50 was less than 760 nM at Prostaglandin E synthase [1], more than 74.8 µM in test [3] and 43 nM on Prostaglandin E synthase [2].

With `Cc1ccc(-c2ccc(NC(=O)C3=C(O)c4ccccc4S(=O)(=O)N3)cc2)cc1`, the IC50 at Prostaglandin E synthase [1] was 2240 nM; in test [3], more than 100 µM; on Prostaglandin E synthase [2], less than 70 nM.

`CC(C)c1ccc2c(c1)c(SC(C)(C)C)c(CC(C)(C)C(=O)O)n2Cc1ccc(Cl)cc1`: in test [4], the IC50 stood at 3.2 µM.

Take `O=C(Nc1ccc(-c2cccc(Cl)c2Cl)cc1)C1=C(O)c2ccccc2S(=O)(=O)N1`: the half-inhibitory concentration (IC50) at Prostaglandin E synthase [1] was less than 920 nM; in [3], 44.4 µM; at Prostaglandin E synthase [2], 38 nM.

Consider `O=C(Nc1ccccc1CCc1ccc(Cl)c(Cl)c1)C1=C(O)c2ccccc2S(=O)(=O)C1`, for which the figures for the IC50 (at Prostaglandin E synthase [1]; in test [3]; on Prostaglandin E synthase [2]) were 3400 nM, more than 90 µM and 1680 nM, respectively.

`O=C(Nc1ccc(Oc2ccc(Cl)cc2)cc1)C1=C(O)c2ccccc2S(=O)(=O)N1`: the IC50 at Prostaglandin E synthase [1] amounted to 6730 nM; in test [3] it was 70 µM; at Prostaglandin E synthase [2] it was 530 nM.

For the molecule `O=C(Nc1ccc(-c2ccc(Cl)c(Cl)c2)cn1)C1=C(O)c2ccccc2S(=O)(=O)N1`, the IC50 on Prostaglandin E synthase [2] was 65600 nM.

`Fc1cccc(Cl)c1-c1nc(-c2ccc(C#Cc3ccc(C(F)(F)F)cc3)nc2)c(Br)[nH]1` showed an IC50 against Prostaglandin E synthase [5] of 0.8 nM.

In the case of `O=C(Nc1ccc(CCc2ccc(Cl)c(Cl)c2)cc1)C1=C(O)c2ccccc2S(=O)(=O)N1`, the IC50 is 460 nM at Prostaglandin E synthase [1]; 467 µM in test [7]; 489 µM in [8]; more than 68 µM in [3]; 110 nM on Prostaglandin E synthase [2]. Moreover, the INH in test [6] and in [9] was more than 50 µM throughout.

Consider `O=C(Nc1ccc(-c2ccc(Cl)c(Cl)c2)cc1)C1=C(O)c2cc(O)ccc2S(=O)(=O)N1`, for which the IC50 is 1450 nM on Prostaglandin E synthase [1], more than 100 µM in test [3] and 98 nM on Prostaglandin E synthase [2].

On to `O=C(Nc1ccc(C(=O)c2ccc(Cl)cc2)c(Cl)c1)C1=C(O)c2ccccc2S(=O)(=O)N1`, for which the figures for the IC50 (at Prostaglandin E synthase [1]; in test [3]; at Prostaglandin E synthase [2]) were 1140 nM, 95.6 µM and 110 nM, respectively.

Regarding `O=C(CNS(=O)(=O)c1ccccc1CO)Nc1ccc(-c2ccc(Cl)c(Cl)c2)cc1`, on Prostaglandin E synthase [2], the IC50 was determined as 29600 nM.

For the molecule `O=C(CNS(=O)(=O)c1ccccc1C(=O)O)Nc1ccc(-c2ccc(Cl)c(Cl)c2)cc1`, the IC50 on Prostaglandin E synthase [1] is 37600 nM; in test [3], more than 100 µM; on Prostaglandin E synthase [2], 5760 nM.

For the molecule `O=C(Nc1ccc(-c2ccc(Cl)c(Cl)c2)cc1)C1=C(O)c2ccc(O)cc2S(=O)(=O)N1`, the IC50 at Prostaglandin E synthase [2] turned out to be 180 nM.

Take `O=C(Nc1ccc(-c2ccc(Cl)cc2Cl)cn1)C1=C(O)c2ccccc2S(=O)(=O)N1`: the IC50 at Prostaglandin E synthase [2] was determined as 11700 nM.

In the case of `COc1ccc(-c2ccc(NC(=O)C3=C(O)c4ccccc4S(=O)(=O)N3)cc2)cc1OC`, the IC50 at Prostaglandin E synthase [2] was determined as 32200 nM.

In the case of `N#Cc1ccc(-c2ccc(NC(=O)C3=C(O)c4ccccc4S(=O)(=O)N3)cc2)cc1`, the IC50 at Prostaglandin E synthase [2] is 3960 nM.

Regarding `O=C(Nc1ccc(-c2ccc(Cl)c(Cl)c2)cc1)C1NS(=O)(=O)c2ccccc2C1O` (stereo not given), the IC50 on Prostaglandin E synthase [1] is 670 nM; in test [7] it was more than 50 µM; in test [8], more than 50 µM; in test [3] it was more than 100 µM; on Prostaglandin E synthase [2], 190 nM.

Turning to `O=C(Nc1ccc(-c2ccc(Cl)cc2)cc1)C1=C(O)c2ccccc2S(=O)(=O)N1`, the half-maximal inhibitory concentration (IC50) at Prostaglandin E synthase [1] came out at 1450 nM; in test [3], 33.7 µM; at Prostaglandin E synthase [2] it was 290 nM.

With `O=C(Nc1ccc(-c2cccc(Cl)c2)cc1)C1=C(O)c2ccccc2S(=O)(=O)N1`, the IC50 stood at 3440 nM on Prostaglandin E synthase [1], 74.7 µM in test [3] and 860 nM at Prostaglandin E synthase [2].

In the case of `O=C(Nc1ccc(-c2ccc(Cl)c(Cl)c2)nc1)C1=C(O)c2ccccc2S(=O)(=O)N1`, the concentration for half-maximal inhibition (IC50) on Prostaglandin E synthase [1] stood at 690 nM; in test [3], 33.7 µM; on Prostaglandin E synthase [2], 160 nM.

Take `Cc1cccc(-c2ccc(NC(=O)C3=C(O)c4ccccc4S(=O)(=O)N3)cc2)c1C`: the results for the IC50 (on Prostaglandin E synthase [1]; in [3]; on Prostaglandin E synthase [2]) were 6590 nM, 94.7 µM and 1000 nM, respectively.

Broadly, the IC50 is the concentration that inhibits the measured activity by half.
